B1: tRNA (parent)
chain: GUUCCGUUGGCGUAAUGGUAACGCGUCUCCCUCCUAAGGAGAAGACUGCGGGUUCGAGUCCCGUACGGAACG

Variants at the floor of the assay were thinned out. Where only a bound is given, the exact number is not on record here.

In the data set the parent is B1. The data set is described as follows: yeast fitness relative to wild type (ratio to wild type); higher = fitter; tRNA-Arg(CCU), competitive growth, 37 C, YPD. An outline of the steps: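 A pool of Saccharomyces cerevisiae strains, each with a tRNA-Arg(CCU) gene variant at the native genomic locus, was competed in YPD at 37°C for 24 hours across six parallel replicates. The variants had been chemically synthesised at a 3% per-site mutation rate over 69 sites, and gene amplicons before and after competition were read by 100-nucleotide paired-end sequencing. Darwinian fitness relative to wild type rested on changes in genotype frequencies. Genotypes required ≥ 100 starting reads, and estimates < 0.5 were set to 0.5.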
Take C11A A36G A43C G48A: the yeast fitness was 0.558. Regarding C11G G23C A37G A57C, the yeast fitness was found to be 0.979. Under C11G C30A U47G U53C stands 0.597. Regarding C11A C34G U35G G39A, the yeast fitness was no more than 0.5. Regarding C11A A36G C49G A70G, the yeast fitness worked out at 0.584. Consider C11A A43G A69U, for which the yeast fitness was determined as 0.582. In the case of C11A C33U A43U it was 0.532. Turning to C11G A15C C34U A65C, the yeast fitness was no more than 0.5. In the case of C11A C27G C30G G44C it was 0.538; in that of G10C G23C A45U U59G, 0.528; in that of G10C G17A A20U, no more than 0.5.

For the variant C11G C24U A45C C55U, the yeast fitness was no more than 0.5. With C11G U16C C27G, the yeast fitness is no more than 0.5. As for G10U A42U, the yeast fitness amounted to 0.775. Under C11G A14G G17A A37G G48C C62U C66G A70G stands no more than 0.5; under C11G A37C A45U G68C, no more than 0.5; under C11A C30U C49A A69U, no more than 0.5. In the case of C11A C31G it was 0.592.

As to C11A G17C A36G G41C A45G C49U, the yeast fitness is no more than 0.5. In the case of C11G C33A A42C it was 0.7; in that of C11G U19C A40G C66G A69U, no more than 0.5; in that of C11G C24U U28C A42G C60U C62G, no more than 0.5. In the case of C11A A21U C34A it was no more than 0.5; in that of C11G C49G C66A G67U, no more than 0.5; in that of C11G C55G, 0.594. In the case of C11G A14G C24G G67C it was no more than 0.5.

With C11G G39C G50C, the yeast fitness was determined as 0.545.

Take C11G C31G A36U: the yeast fitness was no more than 0.5.

On to C11G G18C A21G A40U A70U, for which the yeast fitness came to 0.509. Under C11A C31G A42U C62U U64A stands no more than 0.5; under G10C G12A C22A C24G U53A, no more than 0.5. With C11G G67A, the yeast fitness came to 0.635. In the case of G10C G23C A42G G50A A57C G67A it was no more than 0.5; in that of C11A G68U, 0.54; in that of C11G C29U C34U G51C C66U, no more than 0.5.

C11G A15U U16C C24G A40G C62U A70C: the yeast fitness was no more than 0.5. Take G10C G12C C46G C55U: the yeast fitness is no more than 0.5. In the case of C11A C62G G63A it was no more than 0.5. As for C11A A37U C62A C66U, the yeast fitness was no more than 0.5. Under C11A C27U C30A A43C C60U stands no more than 0.5; under C11G A20C G23A G52C C61U, 0.662. In the case of C11A A21C C30U C66U it was 0.539; in that of C11G A14G A15U G23C U53A C62U, no more than 0.5; in that of C11A A40C, 0.708. In the case of C11G C29A it was 0.518. For the variant C11G C31U G67C, the yeast fitness amounted to 0.632.

G10C U26A A70U: the yeast fitness came out at 0.622. C11G G23C A36U G44C G68A: the yeast fitness turned out to be 0.717. In the case of G10C G52A it was 0.666; in that of C11G C60G G67C, 0.667.

As for C11A C22G G67A G68C, the yeast fitness was no more than 0.5.

Regarding C11G U28A A65U A69U, the yeast fitness is no more than 0.5. As for C11G A37C A42G C66G G68U, the yeast fitness was no more than 0.5.

As to C11G A36C U47C C49U A69C, the yeast fitness was no more than 0.5. Under G10C G25A stands 0.691; under G10C U16G C31A U32G C66A, no more than 0.5; under C11A C27G C33U G56A C61G, no more than 0.5. Take C11A U13A C31G A65C: the yeast fitness is no more than 0.5. Consider C11G U26C G67C A69C, for which the yeast fitness is no more than 0.5. Under C11A C31G C62G stands 0.506; under C11G C24G C27A U28C G67A, no more than 0.5. In the case of C11A G48A U54A, the yeast fitness was 0.584.

Regarding C11G C22U C27U U47A G52C, the yeast fitness came out at 0.67. Under G10C C62U stands 0.646; under C11A A15U A20C, no more than 0.5. In the case of C11A C29U C46U G67C A69U it was no more than 0.5; in that of C11A G39C C62U, no more than 0.5. In the case of G10U U13A it was 0.675. For C11A A36C A42G U47C G67A, the yeast fitness is no more than 0.5. Regarding C11G A57U C66U, the yeast fitness is no more than 0.5. With C11G A36U A40C, the yeast fitness amounted to 0.612. In the case of C11A A43G C46G A65U, the yeast fitness is no more than 0.5.

As for G10C U19A A37C G50U, the yeast fitness is 0.526. In the case of C11A C27U C31U C34G A40G it was no more than 0.5. In the case of C11G U19A C31U A43G G52C it was no more than 0.5. Under C11G A21U A42U stands no more than 0.5.

Regarding C11A U26C C29G C31U, the yeast fitness is 0.655. In the case of G10C G12A C33A U35G U47A C55A C61U it was no more than 0.5. As to C11G A15C, the yeast fitness turned out to be 0.528. On to C11A C27G C62U G68A, for which the yeast fitness is no more than 0.5. In the case of C11G A15U A65C it was 0.544; in that of C11A C27U C33U U35C A57U, no more than 0.5; in that of C11A C30U C33G U64C, no more than 0.5. With C11G A15G C24G C46G G67A, the yeast fitness is no more than 0.5. In the case of C11A C31A G38U G44C A65G it was no more than 0.5. Under C11A C27A A70G stands no more than 0.5. In the case of C11G G56A it was 0.721; in that of C11A C55G, 0.535.

In the case of G10C G51C A65C C66U, the yeast fitness was no more than 0.5. Under C11A A15U A21U A36C A37U stands 0.56; under C11G C49U C61A, 0.582. Consider C11A C62U, for which the yeast fitness was determined as 0.616. Take C11A C62A: the yeast fitness is no more than 0.5.

G10C G58A C66G: the yeast fitness is no more than 0.5. As for C11A A57G, the yeast fitness came to 0.655. In the case of C11G A40C it was 0.6; in that of C11A C34G G50A, 0.681; in that of C11G C27U U28A, 0.537. Under C11A C46U G48A C55U U59A stands no more than 0.5. On to C11G C24G C27A U28C A65U, for which the yeast fitness came to 0.533. Under C11A U53A C62G stands no more than 0.5; under C11G C24U G68C, 0.523; under C11G A42U A43C, no more than 0.5. In the case of C11A U28G C33A A42C it was no more than 0.5; in that of C11A C46G A65G, no more than 0.5; in that of C11G G48A, 0.582.

With C11G A14U C22A C29G C34A, the yeast fitness was no more than 0.5.

Turning to C11A A69U, the yeast fitness amounted to 0.734.

With G10U U26C G39A A65C, the yeast fitness was no more than 0.5. Turning to C11G U16C C27G C61U, the yeast fitness was 0.545. With C11G C22G C66A A69U, the yeast fitness came out at 0.533. Under C11G G17A A20U C33G A43C C61G A65G stands no more than 0.5; under G10C U13A C31A, 0.594; under C11G U16G G38C U54A C66A, 0.648.

Consider C11G U16A C22U A45U, for which the yeast fitness was no more than 0.5.

For the variant C11G C33U A36G C55U, the yeast fitness is no more than 0.5. With C11G C24U U28C C55G, the yeast fitness is no more than 0.5. In the case of C11G A36U A42G A43C C49U A57U A65C it was no more than 0.5; in that of C11G C24G C27U C55U, 0.55; in that of C11G C29U C34U C62A C66U, 0.565. In the case of C11G A15G U26G C66U it was no more than 0.5. In the case of C11A A21C C55U C62U G67C it was 0.529; in that of G10C U13A A14G A20G C22A C24G G52C, no more than 0.5; in that of C11A U53A G67A, no more than 0.5. For the variant C11A C29U A57C, the yeast fitness was determined as 0.732. G10C G12A U54A G68A: the yeast fitness is no more than 0.5. In the case of G10C G25C C55A it was 0.545; in that of C11A U19A A42U A45C C55U A69C, 0.538; in that of C11A G52C G67A, no more than 0.5. In the case of C11G C24A G48C U54G C55U C66U it was no more than 0.5. In the case of C11A U19G A36G U54C U64C G67A it was no more than 0.5. As to C11G G23C G39A, the yeast fitness came out at 0.525. Under C11A C29U C34G A36G stands 0.607; under C11A U19G A36G C66U, no more than 0.5; under G10C U54C G56A, no more than 0.5. In the case of C11A G17A it was 0.579. Under C11G C22G A45C stands no more than 0.5; under G10C U16C C22A C33A, no more than 0.5; under C11G U26A, 0.583. As to C11A G23C A42C A43C, the yeast fitness is no more than 0.5.

As for C11A A21G C33G A36U G44A U59C, the yeast fitness is no more than 0.5. With C11G C24U G67A, the yeast fitness was no more than 0.5. With C11A C31A U32C G44C A65G, the yeast fitness was no more than 0.5. In the case of C11G C22U A36C G52C C66U it was no more than 0.5; in that of C11G C24U C55G, no more than 0.5; in that of C11G C27G C66U, no more than 0.5. In the case of G10C G18A C30G G44A G48A G58A it was no more than 0.5; in that of C11A G17C A36G G41C U53C C61A G68A, no more than 0.5; in that of C11A A15G C49U, 0.55. On to C11G C27G A42C A45C, for which the yeast fitness was no more than 0.5. Turning to G10U G48A A70U, the yeast fitness was 0.649. In the case of C11G A21U C30A G44A G52C A65U, the yeast fitness turned out to be 0.507. In the case of C11G A15U C22U A42G it was no more than 0.5; in that of C11A U26C C29G C31U G48A, no more than 0.5; in that of C11G U32A A37C G39A A43G G58C C60A C62U, no more than 0.5. In the case of C11A U16C G18C A20G A45C A57C G68C it was no more than 0.5. Under C11A A15C C24A C27A G41C stands 0.583.

For the variant C11G A21U C24U, the yeast fitness is no more than 0.5. Take C11A C22U U35C: the yeast fitness was no more than 0.5. With C11G C46A, the yeast fitness was 0.576.

On to C11G C46G, for which the yeast fitness came to 0.75. In the case of C11A U16C G18C U35C A45C A57C G68C, the yeast fitness came to 0.515. Under C11G U26A U35A G67C stands no more than 0.5; under C11G C24G C30U A43U C60G A65C, no more than 0.5; under C11G G12C A20C C24G A37G G68A A69C, no more than 0.5.

For the variant G10C G39A, the yeast fitness was 0.563. In the case of C11A C27U C31U C34G A40G G63C it was no more than 0.5.

Values taken from the RNAGym collection of RNA variant scans (doi:10.1126/science.aae0568).
